The results in this text go back to ChEMBL document CHEMBL3596113, “Callyaerins from the Marine Sponge Callyspongia aerizusa: Cyclic Peptides with Antitubercular Activity” (J Nat Prod, 2015).

Converted amounts (≈) assume the structure as drawn.

Broadly, the IC50 is the concentration needed to halve the response being measured. One may read the MIC90 as an inhibitory concentration at the 90% level, which refers to growth in some studies and to a panel of isolates in others. A word on the IC90: it is the concentration at which the effect reaches the 90% level.

In one series the test system is THP-1. As to the kind of experiment: (§1) Cytotoxicity against human THP1 cells assessed as cell growth inhibition after 48 hrs by resazurin dye reduction method. It counts as cell-based. The following applies: Homo sapiens, THP-1, 48 h. An outline of the steps: (§2)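 THP-1 human monocytic cells were grown in RPMI 1640 with 10% FBS, and MRC-5 fetal lung fibroblasts in DMEM with 10% FBS, at 37 °C in humidified 5% CO2. About 5 × 10^4 cells per well were exposed to compounds for 48 h, then to resazurin for about 3 h more. Fluorescence was read at ex 540/em 590 nm. Growth was set against uninoculated (0%) and untreated (100%) controls, and IC50 was taken as the concentration giving 50% growth inhibition.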
For orientation: The colour change of resazurin is a common sign of viable cells or microbes.

The next series concerns MRC5. As to the kind of experiment: (§3) Cytotoxicity against human MRC5 cells assessed as cell growth inhibition after 48 hrs by resazurin dye reduction method. It counts as cell-based. Particulars: Homo sapiens, MRC5, 48 h. An outline of the steps: as §2
In series [1] the test system is Mycobacterium tuberculosis. Briefly: Antitubercular activity against Mycobacterium tuberculosis after 6 days by resazurin dye reduction method. In kind it is functional. Particulars: 144 h; for MIC: read-out: MIC100. An outline of the steps:
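M. tuberculosis grown aerobically at 37 °C in Middlebrook 7H9 with 0.5% glycerol, 0.05% Tyloxapol, 10% ADS enrichment; log-phase cultures (OD600 ~1) seeded at 1 × 10^5 cells/well, exposed to test substances 6 days. Resazurin added ~8 h, then formalin fixation (5% final); fluorescence ex 540/em 590 nm. Growth relative to rifampicin (0%) and DMSO (100%) controls; MIC90 = 90% growth inhibition.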

Series [2] can be described thus: as §1. In kind it is cell-based, THP-1. Particulars: human, THP-1 cells. An outline of the steps:
as §2

A short description of series [3]: as §3. It counts as cell-based. Particulars: human, MRC5 cells. An outline of the steps:
as §2

On to `COC1NC(=O)N/C1=C\[C@@H]1N/C=C(/C(=O)N2CCC[C@H]2C(=O)N[C@@H](CC(C)C)C(=O)N[C@@H](Cc2ccccc2)C(=O)NCC(N)=O)NC(=O)[C@H](C(C)C)NC(=O)[C@@H]2CCCN2C(=O)[C@@H]2CCCN2C(=O)[C@H](CC(C)C)NC(=O)[C@H](CC(C)C)NC(=O)[C@@H]2C[C@@H](O)CN2C1=O` (stereo partly drawn), for which the IC50 in the series with THP-1 and in the series with MRC5 was greater than 10 µM each time. In series [1], this compound yielded an MIC90 greater than 100 µM.
Turning to `CC[C@H](C)[C@@H]1NC(=O)[C@H](CCC(=O)O)NC(=O)[C@@H]2C[C@@H](O)CN2C(=O)[C@H]([C@@H](C)CC)N/C=C(/C(=O)N2CCC[C@H]2C(=O)N[C@@H](CC(C)C)C(=O)N[C@@H](Cc2ccccc2)C(N)=O)NC(=O)[C@H](CC(C)C)NC(=O)[C@@H]2CCCN2C(=O)[C@@H]2CCCN2C(=O)[C@H](C(C)C)NC1=O`, the IC50 with THP-1 and in the series on MRC5 was greater than 10 µM throughout. The compound further registered an MIC90 in series [1] greater than 100 µM.
Take `CC[C@H](C)[C@H](NC(=O)[C@H](Cc1ccccc1)NC(=O)[C@@H]1CCCN1C(=O)/C1=C/N[C@@H](Cc2ccccc2)C(=O)N2CCC[C@H]2C(=O)N[C@@H](Cc2ccccc2)C(=O)NCC(=O)N[C@@H](CC(C)C)C(=O)N2CCC[C@H]2C(=O)N2CCC[C@H]2C(=O)N[C@@H](Cc2ccccc2)C(=O)N1)C(=O)N[C@@H](CC(=O)O)C(=O)O`: the IC50 in the series on THP-1 and with MRC5 was greater than 10 µM throughout. The compound also had an MIC90 in series [1] greater than 100 µM.
On to `CC[C@H](C)[C@H](NC(=O)[C@@H](NC(=O)[C@@H]1CCCN1C(=O)/C1=C/N[C@@H](Cc2ccccc2)C(=O)N2CCC[C@H]2C(=O)N[C@@H](CC(C)C)C(=O)N[C@@H](Cc2ccccc2)C(=O)N2CCC[C@H]2C(=O)N2CCC[C@H]2C(=O)N[C@@H](C(C)C)C(=O)N1)[C@@H](C)CC)C(=O)NCC(N)=O`, for which the IC50 in the series on THP-1 and in the series with MRC5 was greater than 10 µM each time. The compound further registered an MIC90 in series [1] greater than 100 µM.
`CC(C)C[C@H](NC(=O)[C@@H]1CCCN1C(=O)/C1=C/N[C@@H](CC(C)C)C(=O)N2CCC[C@H]2C(=O)N[C@@H](Cc2ccccc2)C(=O)N[C@@H](Cc2ccccc2)C(=O)N2CCC[C@H]2C(=O)N2CCC[C@H]2C(=O)N[C@@H](C(C)C)C(=O)N1)C(=O)N[C@@H](Cc1ccccc1)C(=O)NCC(N)=O`: the IC50 with THP-1 and in the series on MRC5 was greater than 10 µM in each case. In series [1], this compound had an MIC90 greater than 100 µM.
`CC[C@@H](C)[C@@H]1NC(=O)[C@H](C(C)C)NC(=O)[C@@H]2C[C@@H](O)CN2C(=O)[C@H]([C@@H](C)CC)N/C=C(\C(=O)N2CCC[C@H]2C(=O)N[C@H](C(=O)N[C@@H](Cc2ccccc2)C(=O)NCC(N)=O)[C@@H](C)CC)NC(=O)[C@H](CC(C)C)NC(=O)[C@@H]2CCCN2C(=O)[C@@H]2CCCN2C(=O)[C@H](CC(C)C)NC1=O` [CALLYAERIN A]: the values for the IC50 with THP-1 and in the series with MRC5 were 30 µM and 20 µM, respectively. The IC90 at 48 h in series [2] amounted to 50 µM; in series [3], 40 µM. The MIC90 in series [1] was 2 µM (≈ 2.72 µg/mL). Also, the MIC in series [1] is 6 µM (≈ 8.15 µg/mL).
With `CC[C@@H](C)[C@@H]1NC(=O)[C@H]([C@@H](C)CC)NC(=O)[C@@H]2C[C@@H](O)CN2C(=O)[C@H]([C@H](C)CC)N/C=C(\C(=O)N2CCC[C@H]2C(=O)N[C@H](C(=O)N[C@H](C(=O)O)[C@@H](C)CC)[C@@H](C)CC)NC(=O)[C@H](CC(C)C)NC(=O)[C@@H]2CCCN2C(=O)[C@@H]2CCCN2C(=O)[C@H](CC(C)C)NC1=O` [CALLYAERIN B], the 50% inhibitory concentration (IC50) came out at 5 µM with THP-1 and 2 µM in the series with MRC5. For the same compound, the IC90 at 48 h was found to be 30 µM in series [2] and 6 µM in series [3]. In series [1], this compound showed an MIC90 of 5 µM (≈ 6.41 µg/mL). Moreover, in series [1], the MIC is 10 µM (≈ 12.8 µg/mL).
`CC[C@H](C)[C@H](NC(=O)[C@@H](NC(=O)[C@@H]1CCCN1C(=O)/C1=C/N[C@@H](CC(C)C)C(=O)N2CCC[C@H]2C(=O)N[C@@H](Cc2ccccc2)C(=O)N[C@@H](Cc2ccccc2)C(=O)N2CCC[C@H]2C(=O)N2CCC[C@H]2C(=O)N[C@@H](C(C)C)C(=O)N1)[C@@H](C)CC)C(=O)NCC(=O)O` [CALLYAERIN E]: the IC50 in the series on THP-1 and in the series with MRC5 was greater than 10 µM each time. The same compound came in with an MIC90 in series [1] of 100 µM (≈ 126 µg/mL).
As to `CC[C@H](C)[C@H](NC(=O)[C@H](Cc1ccccc1)NC(=O)[C@H](CC(C)C)NC(=O)[C@@H]1CCCN1C(=O)/C1=C\N[C@@H](C(C)C)C(=O)N2CCC[C@H]2C(=O)N[C@@H](C(C)C)C(=O)N[C@@H](Cc2ccccc2)C(=O)N2CCC[C@H]2C(=O)N1)C(=O)O` [CALLYAERIN F], the IC50 with THP-1 and in the series on MRC5 was greater than 10 µM throughout. Also, in series [1], the MIC90 amounted to 50 µM (≈ 54.8 µg/mL).
For the compound `CC[C@@H](CO)NCCN[C@@H](CC)CO` [ETHAMBUTOL], in series [1], the MIC90 is 1.25 µM (≈ 0.255 µg/mL) and the MIC worked out at 5 µM (≈ 1.02 µg/mL).
Turning to `NNC(=O)c1ccncc1` [ISONIAZID], in series [1], the MIC90 came to 0.625 µM (≈ 0.0857 µg/mL) and the MIC came to 1.25 µM (≈ 0.171 µg/mL).
With `CO[C@H]1/C=C/O[C@@]2(C)Oc3c(C)c(O)c4c(O)c(c(/C=N/N5CCN(C)CC5)c(O)c4c3C2=O)NC(=O)/C(C)=C\C=C\[C@H](C)[C@H](O)[C@@H](C)[C@@H](O)[C@@H](C)[C@H](OC(C)=O)[C@@H]1C` [RIFAMPIN], the IC50 in the series on THP-1 and in the series on MRC5 was greater than 100 µM in each case. Also, the IC90 at 48 h in series [2] and in series [3] was greater than 100 µM in each case. In addition, the MIC90 in series [1] is less than 0.1 µM. Further, the MIC in series [1] amounted to 0.5 µM (≈ 0.411 µg/mL).
